# Data reported in publication PMC2748801 (Journal of the American Chemical Society, 2009).
# Square brackets hold non-standard residues; d marks the D form. Ends that are not written are not given here. Orn = NCCC[C@H](N)C(=O)O; Dab = NCC[C@H](N)C(=O)O; Dap = NC[C@H](N)C(=O)O
# Experiments:
# [1] = system: hairpin from IRES domain IV of HCV (IRES); assay type: binding; conditions: for Discrimination ratio against IRES RNA: average Kd against other hairpins (RRE, TAR, 16S A-site)/Kd against IRES; for Kd against IRES hairpin (in words): fluorescence anisotropy, 3i and 3j relative to 3d
# [2] = Circular dichroism, α-helical content of peptide alone; assay type: physicochemical; conditions: CD; for helicity (first value): 10 mM H3PO4, 20 °C; for helicity (second value): 50% TFE in 10 mM H3PO4, 20 °C
# In short: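 Far-UV CD spectra of each free peptide, with no RNA, at 20 °C under temperature control, in 10 mM H3PO4 and in 50% TFE in the same buffer. Scans ran 190–250 nm with 1 nm bandwidth, 0.5 nm data pitch, 20 nm/min, 16 s response and 0.1 cm path, averaging three accumulations. α-Helical content was calculated from the spectra.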
Substance,Discrimination ratio against IRES RNA [1],helicity (first value) [2] [%],helicity (second value) [2] [%],Kd against IRES hairpin (in words) [1]
LKKLLKLLKKLL[Dap]LAG [2i],12,39,54,
Ac-LKKLLKLLKKLWKLAG-NH2 [2t],5.8,12,58,
Ac-LKKLLKLLKKLLKWAG-NH2 [2u],14,20,52,subnanomolar
LKKLLKLL[Orn]KLLKWAG [3f],1.0,36,58,
LKKLLKLL[Orn]KLL[Dap]WAG [3h],1.6,12,56,
LKKLL[Dab]LL[Orn]KLLKLAG [2j],6.3,49,57,
Ac-LKKLWKLLKKLLKLAG-NH2 [2p],3.3,20,56,
Ac-LKKLLKWLKKLLKLAG-NH2 [2q],15,19,71,subnanomolar
LKKLL[Dab]LLKKLLKWAG [3e],28,39,45,
LKKLLKLL[Dap]KLLKLAG [2f],0.6,25,57,
LKKLLKLL[Orn]KLLKLAG [2d],9.1,28,57,
LKKLLKLLKKLL[Dap]WAG [3g],9.4,41,63,
LKKLL[Dab]LLKKLL[Dap]LAG [2l],13,40,50,
LKKLLKLLKKLL[Orn]LAG [2g],3.3,36,53,
Ac-LKKWLKLLKKLLKLAG-NH2 [2o],5.5,4.6,52,
LKKLL[Dap]LLKKLLKLAG [2c],2.4,26,61,
LKKLLKLLKKLL[Dab]LAG [2h],2.0,24,34,
LKKLL[Orn]LLKKLLKLAG [2a],2.5,13,82,
LKKLL[Dab]LLKKLLKLAG [2b],6.3,23,63,
LKKLLKWL[Orn]KLLKLAG [3b],4.2,34,52,
LKKLL[Dab]WLKKLLKLAG [3a],10,29,55,
Ac-LKKLLKLWKKLLKLAG-NH2 [2r],0.67,14,59,
LKKLLKLL[Orn]KLL[Dap]LAG [2k],25,48,61,
LKKLLKWL[Orn]KLL[Dap]LAG [3d],45,32,38,
LKKLL[Dab]LL[Orn]KLL[Dap]LAG [2m],4.9,49,69,
LKKLLKWLKKLL[Dap]LAG [3c],17,29,36,
LKKLLKLL[Dab]KLLKLAG [2e],6.5,43,57,
Ac-WKKLLKLLKKLLKLAG-NH2 [2n],2.4,48,65,subnanomolar
Ac-LKKLLKLLKKWLKLAG-NH2 [2s],5.8,27,60,
